Values after ≈ are worked out from the molar mass of the structure shown. Active and inactive are the calls of the source. The rule behind the calls is not given here.
Tests used:
Escherichia coli [1] = experiment: Antibacterial activity against Escherichia coli MTCC 119 after overnight incubation by broth dilution method; assay type: functional
Procedure, shortened: (§1)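 Bacteria grown at 37 °C on nutrient agar. Compounds dissolved in DMSO (1/10) and tested in twofold serial dilutions in Mueller Hinton broth in tubes. Inoculum was a McFarland-standardized suspension, final 5 × 10^5 CFU/ml, with growth and sterility control tubes. Incubation overnight at 37 °C. MIC read by OD600 as the lowest concentration with no turbidity. DMSO negative control; chloramphenicol and ciprofloxacin positive controls.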

Shigella flexneri [2] = experiment: Antibacterial activity against Shigella flexneri MTCC 1457 after overnight incubation by broth dilution method; assay type: functional; procedure, shortened: as §1
Pseudomonas aeruginosa [3] = experiment: Antibacterial activity against Pseudomonas aeruginosa MTCC 741 after overnight incubation by broth dilution method; assay type: functional; procedure, shortened: as §1
Staphylococcus aureus [4] = experiment: Antibacterial activity against Staphylococcus aureus MTCC 740 after overnight incubation by broth dilution method; assay type: functional; procedure, shortened: as §1
Aspergillus niger = experiment: Antifungal activity against Aspergillus niger MTCC 281 after 24 to 72 hrs by broth dilution method; assay type: functional
Procedure, shortened: (§2)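 Fungi grown at 25 °C on Sabouraud dextrose agar. Compounds dissolved in DMSO (1/10) and tested at several concentrations in Sabouraud dextrose broth in tubes. Conidial suspension at final 1 × 10^5 CFU/ml, with growth and sterility control tubes. […] DMSO negative control; fluconazole positive control.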

Geotrichum candidum = experiment: Antifungal activity against Geotrichum candidum MTCC 3993 after 24 to 72 hrs by broth dilution method; assay type: functional; procedure, shortened: as §2
Candida albicans = experiment: Antifungal activity against Candida albicans MTCC 227 after 24 to 72 hrs by broth dilution method; assay type: functional; procedure, shortened: as §2
Candida tropicalis = experiment: Antifungal activity against Candida tropicalis MTCC 230 after 24 to 72 hrs by broth dilution method; assay type: functional; procedure, shortened: as §2
Escherichia coli [5] = experiment: Antibacterial activity against Escherichia coli MTCC 119 at 2.5 x 10^-5 ug/ml after 24 hrs by disk diffusion assay; assay type: functional; conditions: MTCC 119, 24 h, read-out: GI
Procedure, shortened: (§3)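 Disk diffusion. 100 µl of 4-h nutrient-broth cultures spread on Mueller Hinton agar. Compounds in DMSO (1/10) applied to 8 mm paper disks. After 24 h at 37 °C, growth-inhibition zone diameter measured. DMSO negative control; chloramphenicol and ciprofloxacin positive controls.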

Escherichia coli [6] = experiment: Antibacterial activity against Escherichia coli MTCC 119 at 5 x 10^-5 ug/ml after 24 hrs by disk diffusion assay; assay type: functional; conditions: MTCC 119, 24 h, read-out: GI; procedure, shortened: as §3
Escherichia coli [7] = experiment: Antibacterial activity against Escherichia coli MTCC 119 at 1 x 10^-4 ug/ml after 24 hrs by disk diffusion assay; assay type: functional; conditions: MTCC 119, 24 h, read-out: GI; procedure, shortened: as §3
Shigella flexneri [8] = experiment: Antibacterial activity against Shigella flexneri MTCC 1457 at 2.5 x 10^-5 ug/ml after 24 hrs by disk diffusion assay; assay type: functional; conditions: MTCC 1457, 24 h, read-out: GI; procedure, shortened: as §3
Shigella flexneri [9] = experiment: Antibacterial activity against Shigella flexneri MTCC 1457 at 5 x 10^-5 ug/ml after 24 hrs by disk diffusion assay; assay type: functional; conditions: MTCC 1457, 24 h, read-out: GI; procedure, shortened: as §3
Shigella flexneri [10] = experiment: Antibacterial activity against Shigella flexneri MTCC 1457 at 1 x 10^-4 ug/ml after 24 hrs by disk diffusion assay; assay type: functional; conditions: MTCC 1457, 24 h, read-out: GI; procedure, shortened: as §3
Pseudomonas aeruginosa [11] = experiment: Antibacterial activity against Pseudomonas aeruginosa MTCC 741 at 2.5 x 10^-5 ug/ml after 24 hrs by disk diffusion assay; assay type: functional, organism-based; procedure, shortened: as §3
Pseudomonas aeruginosa [12] = experiment: Antibacterial activity against Pseudomonas aeruginosa MTCC 741 at 5 x 10^-5 ug/ml after 24 hrs by disk diffusion assay; assay type: functional, organism-based; procedure, shortened: as §3
Pseudomonas aeruginosa [13] = experiment: Antibacterial activity against Pseudomonas aeruginosa MTCC 741 at 1 x 10^-4 ug/ml after 24 hrs by disk diffusion assay; assay type: functional, organism-based; procedure, shortened: as §3
Staphylococcus aureus [14] = experiment: Antibacterial activity against Staphylococcus aureus MTCC 740 at 2.5 x 10^-5 ug/ml after 24 hrs by disk diffusion assay; assay type: functional; conditions: MTCC 740, 24 h, read-out: GI; procedure, shortened: as §3
Staphylococcus aureus [15] = experiment: Antibacterial activity against Staphylococcus aureus MTCC 740 at 5 x 10^-5 ug/ml after 24 hrs by disk diffusion assay; assay type: functional; conditions: MTCC 740, 24 h, read-out: GI; procedure, shortened: as §3
Staphylococcus aureus [16] = experiment: Antibacterial activity against Staphylococcus aureus MTCC 740 at 1 x 10^-4 ug/ml after 24 hrs by disk diffusion assay; assay type: functional; conditions: MTCC 740, 24 h, read-out: GI; procedure, shortened: as §3

| SMILES | MIC (Escherichia coli [1]) | MIC (Shigella flexneri [2]) | MIC (Pseudomonas aeruginosa [3]) | MIC (Staphylococcus aureus [4]) | MIC (Aspergillus niger) | MIC (Geotrichum candidum) | MIC (Candida albicans) | MIC (Candida tropicalis) | inhibition of growth at 25 pg/mL (Escherichia coli [5]) | inhibition of growth at 50 pg/mL (Escherichia coli [6]) | inhibition of growth at 0.0001 µg/mL (Escherichia coli [7]) | inhibition of growth at 25 pg/mL (Shigella flexneri [8]) | inhibition of growth at 50 pg/mL (Shigella flexneri [9]) | inhibition of growth at 0.0001 µg/mL (Shigella flexneri [10]) | growth inhibition (GI) (Pseudomonas aeruginosa [11]) | growth inhibition (GI) (Pseudomonas aeruginosa [12]) | growth inhibition (GI) (Pseudomonas aeruginosa [13]) | inhibition of growth at 25 pg/mL (Staphylococcus aureus [14]) | inhibition of growth at 50 pg/mL (Staphylococcus aureus [15]) | inhibition of growth at 0.0001 µg/mL (Staphylococcus aureus [16]) |
| --- | --- | --- | --- | --- | --- | --- | --- | --- | --- | --- | --- | --- | --- | --- | --- | --- | --- | --- | --- | --- |
| O=C(O)c1cn(C2CC2)c2cc(N3CCNCC3)c(F)cc2c1=O [CIPROFLOXACIN] | 1.2 µg/mL (≈ 3.62 µM) | 1.4 µg/mL (≈ 4.23 µM) | 1.8 µg/mL (≈ 5.43 µM) | 0.9 µg/mL (≈ 2.72 µM) |  |  |  |  |  |  |  |  |  |  |  |  |  |  |  |  |
| O=c1c(C2N=C(c3ccccc3)SS2)coc2ccccc12 (stereo not given) | 88 µg/mL (≈ 270 µM) | 58 µg/mL (≈ 178 µM) | inactive | 68 µg/mL (≈ 209 µM) | 90 µg/mL (≈ 277 µM) | 32 µg/mL (≈ 98.3 µM) | 30 µg/mL (≈ 92.2 µM) | 40 µg/mL (≈ 123 µM) | 24.8% | 56.7% | 100% | 44.3% | 85.5% | 100% | inactive | inactive | inactive | 30.2% | 73.9% | 100% |
| O=c1c(C2N=C(c3ccccc3)SS2)coc2ccc(Cl)cc12 (stereo not given) | 100 µg/mL (≈ 278 µM) | 90 µg/mL (≈ 250 µM) | inactive | 98 µg/mL (≈ 272 µM) | 125 µg/mL (≈ 347 µM) | 30 µg/mL (≈ 83.4 µM) | 28 µg/mL (≈ 77.8 µM) | 28 µg/mL (≈ 77.8 µM) | 22% | 49.6% | 100% | 27.3% | 55.8% | 100% | inactive | inactive | inactive | 26.4% | 51.5% | 100% |
| O=c1c(C(=S)Nc2ccccc2)coc2cc(Cl)ccc12 | 115 µg/mL (≈ 364 µM) | 96 µg/mL (≈ 304 µM) | inactive | 125 µg/mL (≈ 396 µM) | 80 µg/mL (≈ 253 µM) |  | 60 µg/mL (≈ 190 µM) | 60 µg/mL (≈ 190 µM) |  | 42.6% | 87.6% |  | 52.2% | 100% | inactive | inactive | inactive |  | 43.6% | 81% |
| O=c1c(C2N=C(c3ccccc3)SS2)coc2ccc(F)cc12 (stereo not given) | 120 µg/mL (≈ 349 µM) | 80 µg/mL (≈ 233 µM) | inactive | 205 µg/mL (≈ 597 µM) | 50 µg/mL (≈ 146 µM) | 32 µg/mL (≈ 93.2 µM) | 30 µg/mL (≈ 87.4 µM) | 42 µg/mL (≈ 122 µM) |  | 12.3% | 80.9% | 28.4% | 62.3% | 100% | inactive | inactive | inactive |  | 23.9% | 48.8% |
| O=c1c(C(=S)Nc2ccccc2)coc2cc(Cl)c(Cl)cc12 | 64 µg/mL (≈ 183 µM) | 62 µg/mL (≈ 177 µM) | inactive | 55 µg/mL (≈ 157 µM) |  |  | 75 µg/mL (≈ 214 µM) |  | 20.4% | 78.3% | 100% | 8.82% | 60.9% | 100% | inactive | inactive | inactive | 3.78% | 90.9% | 100% |
| Cc1ccc2occ(C3N=C(c4ccccc4)SS3)c(=O)c2c1 (stereo not given) | 132 µg/mL (≈ 389 µM) | 82 µg/mL (≈ 242 µM) | inactive | 54 µg/mL (≈ 159 µM) | 150 µg/mL (≈ 442 µM) | 95 µg/mL (≈ 280 µM) | 60 µg/mL (≈ 177 µM) | 52 µg/mL (≈ 153 µM) |  | 30% | 72.5% | 21% | 60.9% | 100% | inactive | inactive | inactive | 35% | 92.7% | 100% |
| O=c1c(C(=S)Nc2ccccc2)coc2ccccc12 | 62 µg/mL (≈ 220 µM) | 92 µg/mL (≈ 327 µM) | inactive | 70 µg/mL (≈ 249 µM) | 90 µg/mL (≈ 320 µM) |  |  |  | 38.5% | 85.5% | 100% |  | 55.3% | 100% | inactive | inactive | inactive | 35.6% | 76.2% | 100% |
| O=c1c(C2N=C(c3ccccc3)SS2)coc2cc(Cl)c(F)cc12 (stereo not given) | 350 µg/mL (≈ 926 µM) | 52 µg/mL (≈ 138 µM) | inactive | 72 µg/mL (≈ 191 µM) | 90 µg/mL (≈ 238 µM) | 5 µg/mL (≈ 13.2 µM) | 40 µg/mL (≈ 106 µM) | 28 µg/mL (≈ 74.1 µM) |  | 14% | 30.5% | 48.3% | 98.5% | 100% | inactive | inactive | inactive | 32.9% | 68.7% | 100% |
| O=c1c(C(=S)Nc2ccccc2)coc2ccc(F)cc12 | 68 µg/mL (≈ 227 µM) |  | inactive |  | 120 µg/mL (≈ 401 µM) |  |  |  |  | 73.8% | 100% |  |  |  | inactive | inactive | inactive |  |  |  |
| OC(Cn1cncn1)(Cn1cncn1)c1ccc(F)cc1F [FLUCONAZOLE] |  |  |  |  | 49 µg/mL (≈ 160 µM) | 9 µg/mL (≈ 29.4 µM) | 24 µg/mL (≈ 78.4 µM) | 25 µg/mL (≈ 81.6 µM) |  |  |  |  |  |  |  |  |  |  |  |  |
| O=C(N[C@H](CO)[C@H](O)c1ccc([N+](=O)[O-])cc1)C(Cl)Cl [CHLORAMPHENICOL] | 2.5 µg/mL (≈ 7.74 µM) | 5.6 µg/mL (≈ 17.3 µM) | 2.7 µg/mL (≈ 8.36 µM) | 13.6 µg/mL (≈ 42.1 µM) |  |  |  |  |  |  |  |  |  |  |  |  |  |  |  |  |

— ChEMBL document CHEMBL1153011, “Mechanism of unusual formation of 3-(5-phenyl-3H-[1,2,4]dithiazol-3-yl)chromen-4-ones and 4-oxo-4H-chromene-3-carbothioic acid N-phenylamides and their antimicrobial evaluation” (2009)
